Assay [1] concerns the target T1, Mineralocorticoid receptor (Homo sapiens) (UniProt P08235).
T1 sequence (whole entry): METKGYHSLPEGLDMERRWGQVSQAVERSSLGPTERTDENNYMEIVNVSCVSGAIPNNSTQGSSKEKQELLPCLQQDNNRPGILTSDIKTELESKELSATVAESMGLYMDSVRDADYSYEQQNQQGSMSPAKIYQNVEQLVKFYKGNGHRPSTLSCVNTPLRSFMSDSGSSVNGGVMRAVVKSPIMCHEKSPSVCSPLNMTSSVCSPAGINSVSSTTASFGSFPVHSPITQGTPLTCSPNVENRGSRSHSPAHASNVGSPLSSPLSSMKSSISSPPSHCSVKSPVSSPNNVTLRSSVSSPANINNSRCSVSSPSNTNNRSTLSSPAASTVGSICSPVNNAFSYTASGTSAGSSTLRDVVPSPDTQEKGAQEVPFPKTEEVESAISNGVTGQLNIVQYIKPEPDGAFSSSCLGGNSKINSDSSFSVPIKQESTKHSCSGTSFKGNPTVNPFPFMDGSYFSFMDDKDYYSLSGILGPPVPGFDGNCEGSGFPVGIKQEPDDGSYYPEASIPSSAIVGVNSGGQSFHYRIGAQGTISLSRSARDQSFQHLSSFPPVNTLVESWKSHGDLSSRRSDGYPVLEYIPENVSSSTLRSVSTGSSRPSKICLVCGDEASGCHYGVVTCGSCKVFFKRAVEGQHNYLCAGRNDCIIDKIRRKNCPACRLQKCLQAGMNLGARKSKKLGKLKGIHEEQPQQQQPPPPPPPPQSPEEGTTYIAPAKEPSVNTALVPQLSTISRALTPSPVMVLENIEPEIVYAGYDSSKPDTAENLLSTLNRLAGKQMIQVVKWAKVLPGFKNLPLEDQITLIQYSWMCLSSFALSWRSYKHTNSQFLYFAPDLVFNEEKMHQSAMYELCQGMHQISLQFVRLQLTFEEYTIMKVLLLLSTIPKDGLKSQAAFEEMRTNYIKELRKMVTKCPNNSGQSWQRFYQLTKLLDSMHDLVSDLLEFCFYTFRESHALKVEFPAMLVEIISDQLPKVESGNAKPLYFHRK
Put plainly: Agonist activity at human MR ligand binding domain receptor expressed in african green monkey COS7 cells by Gal4 hybrid assay. It counts as cell-based. To be noted: COS-7. The procedure, abridged:
(§1)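 Gal4-steroid receptor LBD fusion plasmid plus GAL4_UAS (5 copies, E1b TATA)-luciferase reporter, 50 ng/well each, transfected 16 h into COS-7 cells grown in phenol red-free DMEM with 10% charcoal/dextran-treated FBS. Compound treatment 20 h, then luciferase read-out. Antagonist mode uses 3 nM aldosterone (hMR) or 5 nM 17β-estradiol (hER). Values are the average of at least duplicate determinations.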

The target in another assay is T2, Estrogen receptor (Homo sapiens, UniProt P03372).
T2 sequence (P03372 whole entry): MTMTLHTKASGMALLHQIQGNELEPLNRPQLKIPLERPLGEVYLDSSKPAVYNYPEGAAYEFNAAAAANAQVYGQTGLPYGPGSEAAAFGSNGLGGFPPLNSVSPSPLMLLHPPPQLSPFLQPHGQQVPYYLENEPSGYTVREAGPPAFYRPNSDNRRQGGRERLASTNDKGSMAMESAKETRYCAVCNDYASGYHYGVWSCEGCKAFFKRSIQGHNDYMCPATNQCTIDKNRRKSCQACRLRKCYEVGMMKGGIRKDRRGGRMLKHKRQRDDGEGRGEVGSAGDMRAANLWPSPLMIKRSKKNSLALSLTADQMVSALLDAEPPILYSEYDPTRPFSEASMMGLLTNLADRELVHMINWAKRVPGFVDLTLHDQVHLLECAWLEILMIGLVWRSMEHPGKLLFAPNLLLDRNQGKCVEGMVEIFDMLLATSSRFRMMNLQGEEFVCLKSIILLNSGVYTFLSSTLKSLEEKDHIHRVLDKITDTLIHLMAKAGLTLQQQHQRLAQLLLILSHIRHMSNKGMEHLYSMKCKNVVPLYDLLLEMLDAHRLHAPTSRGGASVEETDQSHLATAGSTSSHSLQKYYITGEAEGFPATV
Description: Antagonist activity at human ER ligand binding domain expressed in african green monkey COS7 cells in presence of 17-beta-estradiol by Gal4 hybrid assay. It counts as cell-based, COS-7. The procedure, abridged: as §1

The target of assay [2] is T3, Mineralocorticoid receptor (Homo sapiens, UniProt P08235).
T3 sequence (P08235 whole entry): T1 sequence (whole entry)
Description: Antagonist activity at human MR ligand binding domain expressed in african green monkey COS7 cells in presence of aldosterone by Gal4 hybrid assay. It counts as cell-based, COS-7. The procedure, abridged: as §1

Assay [3] addresses T4, Estrogen receptor (Homo sapiens) (UniProt P03372).
T4 sequence (whole entry): T2 sequence (P03372 whole entry)
Put plainly: Agonist activity at human ER ligand binding domain expressed in african green monkey COS7 cells by Gal4 hybrid assay. Conditions: COS-7. The class given is cell-based. The procedure, abridged: as §1

A further assay deals with T5, Glucocorticoid receptor (Homo sapiens, UniProt P04150).
T5 sequence (P04150 whole entry): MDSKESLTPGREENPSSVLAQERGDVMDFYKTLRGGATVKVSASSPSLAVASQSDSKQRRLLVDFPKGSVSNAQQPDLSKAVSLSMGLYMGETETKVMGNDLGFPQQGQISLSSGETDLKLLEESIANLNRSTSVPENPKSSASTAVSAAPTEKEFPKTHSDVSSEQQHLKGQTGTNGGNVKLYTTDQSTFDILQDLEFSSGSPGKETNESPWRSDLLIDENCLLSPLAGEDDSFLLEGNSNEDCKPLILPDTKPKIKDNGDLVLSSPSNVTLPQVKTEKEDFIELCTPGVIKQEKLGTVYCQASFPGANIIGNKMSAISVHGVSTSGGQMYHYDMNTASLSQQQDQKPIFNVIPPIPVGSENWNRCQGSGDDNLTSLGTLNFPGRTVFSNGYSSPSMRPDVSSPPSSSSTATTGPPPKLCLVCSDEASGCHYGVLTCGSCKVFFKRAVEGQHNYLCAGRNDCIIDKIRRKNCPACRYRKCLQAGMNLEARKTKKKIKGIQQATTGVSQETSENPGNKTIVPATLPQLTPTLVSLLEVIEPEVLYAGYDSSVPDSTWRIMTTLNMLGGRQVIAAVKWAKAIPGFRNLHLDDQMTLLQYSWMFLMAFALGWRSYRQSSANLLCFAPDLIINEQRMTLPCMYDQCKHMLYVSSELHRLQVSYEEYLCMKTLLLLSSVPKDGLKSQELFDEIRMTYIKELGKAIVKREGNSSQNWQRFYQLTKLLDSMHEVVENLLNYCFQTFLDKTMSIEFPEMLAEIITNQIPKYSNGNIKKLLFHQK
Put plainly: Antagonist activity at human GR ligand binding domain expressed in african green monkey COS7 cells in presence of Dexamethasone by Gal4 hybrid assay. The class given is cell-based, COS-7.

Another assay deals with T6, Androgen receptor (Homo sapiens, UniProt P10275).
T6 sequence (P10275 whole entry): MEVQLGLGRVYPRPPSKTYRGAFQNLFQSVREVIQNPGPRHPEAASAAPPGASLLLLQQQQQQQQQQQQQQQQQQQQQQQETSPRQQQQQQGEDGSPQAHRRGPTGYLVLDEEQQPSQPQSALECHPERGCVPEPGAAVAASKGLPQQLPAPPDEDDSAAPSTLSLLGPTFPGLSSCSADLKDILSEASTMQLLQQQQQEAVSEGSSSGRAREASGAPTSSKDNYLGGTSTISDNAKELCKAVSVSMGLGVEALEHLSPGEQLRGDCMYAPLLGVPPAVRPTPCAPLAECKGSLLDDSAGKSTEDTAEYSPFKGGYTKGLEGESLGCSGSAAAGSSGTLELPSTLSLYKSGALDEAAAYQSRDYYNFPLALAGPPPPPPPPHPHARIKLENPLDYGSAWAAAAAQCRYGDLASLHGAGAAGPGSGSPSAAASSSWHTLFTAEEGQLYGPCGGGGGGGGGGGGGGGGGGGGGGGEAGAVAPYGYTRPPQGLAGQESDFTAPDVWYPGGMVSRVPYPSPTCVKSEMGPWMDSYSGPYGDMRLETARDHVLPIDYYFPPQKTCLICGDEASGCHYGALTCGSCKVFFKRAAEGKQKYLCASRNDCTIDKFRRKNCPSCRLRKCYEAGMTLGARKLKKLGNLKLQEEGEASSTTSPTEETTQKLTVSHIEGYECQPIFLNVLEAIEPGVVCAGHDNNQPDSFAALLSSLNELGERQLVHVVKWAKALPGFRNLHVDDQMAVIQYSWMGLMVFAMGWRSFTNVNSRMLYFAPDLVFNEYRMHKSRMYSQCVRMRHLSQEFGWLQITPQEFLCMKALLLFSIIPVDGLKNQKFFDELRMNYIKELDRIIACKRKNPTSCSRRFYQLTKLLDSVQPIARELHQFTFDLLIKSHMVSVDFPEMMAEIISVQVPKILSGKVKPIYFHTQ

Activity calls are given as the source filed them. No cut-off for these calls is given here.

For `COC[C@]1(OC)CC[C@H]2[C@@H]3CCC4=CC(=O)CCC4=C3[C@@H](c3ccc(/C=N/O)cc3)C[C@@]21C` [ASOPRISNIL], the outcome in assay [1] and in assay [3] was inactive. For the same compound, the IC50 was determined as 1900 nM at Estrogen receptor, 1600 nM in assay [2], 85 nM at Glucocorticoid receptor and 6.1 nM against Androgen receptor.

One may read the IC50 as the concentration at which inhibition is half-maximal.

The record behind these values is ChEMBL document CHEMBL1144664, “Design, synthesis, and SAR of new pyrrole-oxindole progesterone receptor modulators leading to 5-(7-fluoro-3,3-dimethyl-2-oxo-2,3-dihydro-1H-indol-5-yl)-1-methyl-1H-pyrrole-2-carbonitrile (WAY-255348)” (J Med Chem, 2008).
